High-throughput results: PubChem BioAssay, Broad Institute
Most compounds without a hit are left out; they make up all but 0.58% or so of the library.
PglD DTNB – inhibitors of Campylobacter jejuni PglD acetyltransferase; AID 602405; inhibition, % at 12.5 µM; purified PglD enzyme, DTNB colorimetric CoA detection; actives 0.098% (n = 360,000); in the data active = inhibition above about 16%, passing the limit was not always enough
miR-122 sensor – blocks miR-122 activity in Huh7 sensor cells. Huh7 miR-122 Renilla luciferase sensor, 48 h; neutral wells = 0, positive control = 100. activation (reporter increase), % at 12.5 µM. actives 0.3% (n = 340,000). AID 602342;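 active = mean replicate activation score at least 90 and every replicate individually at or above 90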;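 also: higher luciferase means less miR-122 activity so hits act as miR-122 inhibitors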
PDI turbidity – inhibitors of human protein disulfide isomerase. inhibition, % at 10 µM. actives 0.052% (n = 350,000). AID 588391. PDI insulin aggregation turbidity, A650, 90 min. P07237;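 active = mean inhibition across replicates of 30% or more, whatever share of single replicates reach that level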
Target sequence (P07237 whole entry, looked up): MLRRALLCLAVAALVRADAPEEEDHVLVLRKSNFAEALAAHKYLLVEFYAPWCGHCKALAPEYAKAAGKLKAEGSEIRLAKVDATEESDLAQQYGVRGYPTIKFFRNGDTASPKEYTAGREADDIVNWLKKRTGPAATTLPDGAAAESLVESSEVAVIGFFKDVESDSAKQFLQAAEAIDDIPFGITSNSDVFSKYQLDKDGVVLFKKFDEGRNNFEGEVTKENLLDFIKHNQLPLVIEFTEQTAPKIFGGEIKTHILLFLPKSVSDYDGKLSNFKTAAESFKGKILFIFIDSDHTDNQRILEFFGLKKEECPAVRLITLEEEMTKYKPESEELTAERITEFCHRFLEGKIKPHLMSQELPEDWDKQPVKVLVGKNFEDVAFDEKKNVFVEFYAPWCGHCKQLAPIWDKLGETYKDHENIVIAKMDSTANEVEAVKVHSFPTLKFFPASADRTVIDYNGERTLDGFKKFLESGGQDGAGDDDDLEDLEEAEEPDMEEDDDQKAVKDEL
ERp5 block – blocks human ERp5 reductase activity on insulin; ERp5 insulin aggregation, absorbance 650 nm, 90 min; inhibition, % at 9.99 µM; actives 0.05% (n = 350,000); AID 651711;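 active = mean replicate inhibition above about 25%, with every replicate also reaching it, limit read from the data, passing the limit was not always enough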
PvdQ inh – P. aeruginosa PvdQ acylase inhibition | inhibition, % at 10 µM | purified PvdQ acylase, fluorescence plate reader | actives 0.063% (n = 340,000); in the data active = inhibition above about 30%, passing the limit was not always enough;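 also: 0% = vehicle neutral wells and 100% = reference inhibitor wells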
Cneo AK release – causes C. neoformans cell lysis; adenylate kinase release luminescence, 4 h; normalised: neutral wells 0, clomiphene wells 100; AID 651654; lysis activity, % at 15 µM; actives 0.2% (n = 360,000);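 active = mean lysis activity across replicates of at least 80%, whatever share of replicates individually reach that level; inactive = mean lysis activity below 80%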
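Assay system: log-phase C. neoformans yeast / Quantity: yeast cell density of 5 × 10^6 cells/mL / Medium: fresh YPD growth medium / Compound: single dose / Timing: static 4 h at 37 °C with compound, 1 h detection / Measured by: adenylate kinase release luminescence / Read-out: lysis from increased AK signal / Benchmarks: Clomiphene as positive lysis control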
An asterisk follows results filed as active; ? = inconclusive; . = not tested or not shown; [ ] = remark or other dose.

SMILES | PglD DTNB | miR-122 sensor | PDI turbidity | ERp5 block | PvdQ inh | Cneo AK release
CC(C)C#Cc1ccc2c(c1)O[C@H](CN(C)C(=O)c1ccccn1)[C@H](C)CN([C@H](C)CO)S2(=O)=O | -4.1 | -1.6[16.7 µM] | . | -3.8 | . | -0.1
O=S(=O)(NCCC1=CCCCC1)c1c(Cl)cccc1Cl | -1.4 | 111.2* | 9.6 | 13.0 | 8.2 | -3.4
O=C(NNC(=S)NC1CCCCC1)c1ccc2c(c1)OCO2 | -136.1 | 106.1* | 3.1 | -2.4 | -17.1 | -3.4
CCN(CC)C(=O)CC(c1ccc(N(C)C)cc1)c1c(OC)cc(OC)c2c(-c3ccccc3)cc(=O)oc12 (configuration not stated) | 4.1 | 99.1* | 6.8 | 16.3 | -8.5 | 2.4
Cc1ccc(C)c(S(=O)(=O)Nc2ccc3sc(C)nc3c2)c1 | 5.5 | 427.9* | 15.7 | . | -12.4 | -0.8
O=C(Nc1cccc2ccccc12)/C(=C/c1ccc([N+](=O)[O-])cc1)NC(=O)c1ccccc1 | 0.3 | 238.0* | -0.1 | . | -6.6 | -7.7
O=C(C[C@@H]1C[C@H]2c3cc(NC(=O)C4CCC4)ccc3O[C@H]2[C@@H](CO)O1)NCc1cccc(F)c1 | 0.8 | 4.7[16.7 µM] | . | 1.8 | . | -1.1
CCCNC(=O)N(C)C[C@H]1Oc2cc(-c3cccnc3)ccc2S(=O)(=O)N([C@H](C)CO)C[C@@H]1C | -2.8 | 7.9[16.7 µM] | . | 2.1 | . | 1.8
COc1ccc(/C(C#N)=C/c2ccccn2)cc1 | -4.7 | . | 5.9 | 3.9 | 53.3* | -1.9
O=C(c1cccc(F)c1)N1CC(=O)N2[C@H](CO)[C@@H](c3ccc(-c4ccccc4F)cc3)[C@@H]2C1 | . | . | . | -0.6 | . | .
COc1ccc(-c2ccc3c(c2)[C@H]2[C@H](CCN2S(=O)(=O)c2ccccc2F)[C@H](CO)N3C)cc1 | 0.1 | 7.7[16.7 µM] | . | 4.6 | . | -10.5
CC(=O)N1CC2(C1)[C@H](c1ccc(-c3cccc(C#N)c3)cc1)[C@H](CO)N2CCC(F)(F)F | . | . | . | 0.4 | . | .
COc1ccc(C(=O)N[C@H](C(=O)Nc2nc3ccccc3[nH]2)C(C)C)cc1 | -1.6 | 116.9* | 0.5 | 5.8 | -4.5 | -14.2
C[C@@H]1CN([C@H](C)CO)C(=O)c2cc(Br)cnc2O[C@@H]1CN(C)Cc1cccc(F)c1 | -1.3 | 0.0[16.7 µM] | . | 6.7 | . | -1.0
COc1ccc(S(=O)(=O)Nc2cccc3c2O[C@@H](CN(C)Cc2ccc(C(F)(F)F)cc2)[C@H](C)CN([C@H](C)CO)C3=O)cc1 | -2.0 | 102.2*[16.7 µM] | . | -5.6 | . | 41.9
CC(=O)Nc1cc(S(=O)(=O)Nc2ccc(C)cc2)c(C)cc1C | -0.6 | 128.6* | 16.2 | . | -9.6 | -2.3
C[C@H](CO)N1C[C@H](C)[C@@H](CN(C)S(=O)(=O)c2cccs2)Oc2c(NC(=O)C3CCOCC3)cccc2C1=O | 1.5 | -1.4[16.7 µM] | . | -1.8 | . | -3.5
Cc1ccccc1NC(=S)NC(=O)CCc1ccccc1 | -2.5 | -3.8 | -1.4 | . | -3.5 | 103.5*
O=C1c2ccccc2C2=Nc3ccccc3SC(c3cccc(F)c3)C12 (configuration not stated) | 2.3 | 246.3* | -2.6 | . | -13.1 | 4.5
CC(=O)N1CC(=O)N2[C@H](C1)[C@@H](c1ccc(C#CC(C)C)cc1)[C@@H]2CO | . | . | . | 0.0 | . | .
O=C(/C=C/c1ccc(Br)cc1)c1ccco1 | . | . | -12.0 | 2.9 | 56.0* | .
CN1C(=O)c2cc(NC(=O)c3ccccc3F)ccc2OC[C@@H]2O[C@H](CC(=O)NCc3ccc4c(c3)OCO4)CC[C@H]21 | 4.6 | 38.3[16.7 µM] | . | -1.0 | . | 1.8
Cc1ccc(NC(=S)NCc2ccc(Cl)cc2)c(OC(F)F)c1 | -2.2 | . | -1.4 | -4.0 | -2.7 | 344.1*
CCCCNS(=O)(=O)c1ccc2nc(SCC(=O)Nc3sccc3C#N)[nH]c2c1 | -3.0 | 202.3* | 12.6 | . | -22.1 | -4.5
COc1ccc(S(=O)(=O)Nc2ccc(S(=O)(=O)Nc3ccc(F)cc3)cc2)cc1C | 0.9 | ? | 3.2 | . | -14.3 | 4.2
SMILES | PglD DTNB | miR-122 sensor | PDI turbidity | ERp5 block | PvdQ inh | Cneo AK release
C[C@@H]1CN([C@H](C)CO)C(=O)c2cccc(NC(=O)C3CC3)c2O[C@H]1CN(C)CC1CCCCC1 | -3.4 | 36.9[16.7 µM] | . | 6.3 | . | 0.1
CN1c2ccc(-c3cccc(F)c3)cc2[C@@H]2[C@@H](CCN2C(=O)C2CC2)[C@H]1CO | 2.1 | 5.8[16.7 µM] | . | 1.5 | . | -0.6
CCCNC(=O)C[C@@H]1C[C@@H]2c3cc(NS(C)(=O)=O)ccc3O[C@@H]2[C@H](CO)O1 | -3.0 | 0.7[16.7 µM] | . | 32.3* | . | 18.6
CCN(c1ccccc1)S(=O)(=O)c1cc(C(=O)Nc2ccc(Br)cc2)ccc1F | . | . | -4.6 | . | 4.9 | .
CCCC(=O)Nc1ccc2c(c1)C(=O)N(C)C[C@H](OC)[C@@H](C)CN(C(=O)c1cccnc1)[C@H](C)CO2 | 1.7 | . | . | -3.9 | . | 90.3*
C[C@@H]1CN([C@H](C)CO)C(=O)c2cccc(NS(C)(=O)=O)c2O[C@H]1CN(C)CC1CCCCC1 | 1.6 | 40.0[16.7 µM] | . | 2.6 | . | 5.0
COc1ccc(NS(=O)(=O)c2cc(NC(=O)c3ccc(=O)[nH]n3)ccc2C)cc1 | 5.4 | 166.1* | 2.8 | 4.0 | 0.4 | -0.3
O=C(O)CCC(=O)Nc1ccccc1C(=O)Nc1ccccc1 | -2.0 | 114.6* | -3.1 | . | 12.4 | -4.1
Cc1ccc(C(=O)Nc2cccc([N+](=O)[O-])c2)cc1S(=O)(=O)Nc1ccc(NC(=O)c2ccccc2)cc1 | . | . | 3.7 | . | -5.4 | .
O=C(C[C@H]1CC[C@@H](NC(=O)c2ccc3c(c2)OCO3)[C@@H](CO)O1)NCc1ccc(F)cc1 | 3.1 | . | . | 3.6 | . | 93.7*
CO[C@@H]1CN(C)C(=O)c2ccc(NC(=O)Nc3ccccc3)cc2OC[C@H](C)N(C(C)=O)C[C@H]1C | -0.9 | 0.6[16.7 µM] | . | -0.7 | . | 118.6*
